Data reported in ChEMBL document CHEMBL1158182, “Antifungal activity of chalcones: a mechanistic study using various yeast strains” (Eur J Med Chem, 2008).
In brackets after ≈: the same amount, converted by molar mass.

Tests used:
Assay type in all cases: functional
[1] = tested on: Ogataea angusta; assay: Antifungal activity against Hansenula polymorpha CD3 with ade1 leu2 cds3 genotype by agar dilution method
In short: (§1)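 H. polymorpha strains were tested by agar dilution on rich YPD agar at 37 °C. Compound stocks in 96% EtOH were mixed into the medium to give […]. Cells were suspended in water, serially diluted to 10^9, 10^7, 10^5 and 10^3 cells/ml, and applied to the agar with a metal replicator. MIC was read from growth.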

[2] = tested on: Saccharomyces cerevisiae; assay: Antifungal activity against haploid Saccharomyces cerevisiae Sigma 1278b by agar dilution method
In short: (§2)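 S. cerevisiae and K. lactis strains were tested by agar dilution on rich YPD agar at 30 °C. Compound stocks in 96% EtOH were added to the medium to give […]. Cells were suspended in water, serially diluted to 10^9–10^3 cells/ml, and plated with a metal replicator. MIC was read from growth.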

[3] = tested on: Ogataea angusta; assay: Antifungal activity against Hansenula polymorpha 2b with arg1 ade1 leu2 genotype by agar dilution method; in short: as §1
[4] = tested on: Ogataea angusta; assay: Antifungal activity against Hansenula polymorpha CD1 with ade1 leu2 cds1 genotype by agar dilution method; in short: as §1
[5] = tested on: Ogataea angusta; assay: Antifungal activity against Hansenula polymorpha M2 with met2 genotype by agar dilution method; in short: as §1
[6] = tested on: Ogataea angusta; assay: Antifungal activity against Hansenula polymorpha 2a with arg1 leu2 ura3 cys1 genotype by agar dilution method; in short: as §1
[7] = tested on: Saccharomyces cerevisiae; assay: Antifungal activity against haploid Saccharomyces cerevisiae YSH1171 by agar dilution method; in short: as §2
[8] = tested on: Ogataea angusta; assay: Antifungal activity against Hansenula polymorpha WT1 with ade1 ura3 genotype by agar dilution method; in short: as §1
[9] = tested on: Kluyveromyces lactis; assay: Antifungal activity against Kluyveromyces lactis 2-18B with MATalpha metA1 ura3 leu2 genotype by agar dilution method; in short: as §2
[10] = tested on: Ogataea angusta; assay: Antifungal activity against Hansenula polymorpha CD2 with ade1 leu2 cds2 genotype by agar dilution method; in short: as §1
[11] = tested on: Saccharomyces cerevisiae; assay: Antifungal activity against diploid Saccharomyces cerevisiae 1a by agar dilution method; in short: as §2
[12] = tested on: Ogataea angusta; assay: Antifungal activity against Hansenula polymorpha WA1 with ade1 leu2 gsh1 genotype by agar dilution method
In short: (§3)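 MICs by agar dilution on rich YPD medium. Compounds were added from 96% EtOH stocks to give final agar concentrations of 20 to 50 (units as printed in the source). Cells were suspended in water, serially diluted to 10^9, 10^7, 10^5 and 10^3 cells/ml, and spotted onto agar with a metal replicator. Incubation was at 37 °C for H. polymorpha and 30 °C for S. cerevisiae.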

[13] = tested on: Saccharomyces cerevisiae; assay: Antifungal activity against haploid Saccharomyces cerevisiae YSH1170 by agar dilution method; in short: as §2
[14] = tested on: Ogataea angusta; assay: Antifungal activity against Hansenula polymorpha M4 with met4 genotype by agar dilution method; in short: as §1
[15] = tested on: Saccharomyces cerevisiae; assay: Antifungal activity against haploid Saccharomyces cerevisiae 2180 by agar dilution method; in short: as §2
[16] = tested on: Ogataea angusta; assay: Antifungal activity against Hansenula polymorpha AS1 with arg1 gsh2delta genotype by agar dilution method; in short: as §1
[17] = tested on: Saccharomyces cerevisiae; assay: Antifungal activity against haploid Saccharomyces cerevisiae 1S by agar dilution method; in short: as §2
[18] = tested on: Saccharomyces cerevisiae; assay: Antifungal activity against diploid Saccharomyces cerevisiae 29a by agar dilution method; in short: as §2
[19] = tested on: Ogataea angusta; assay: Antifungal activity against Hansenula polymorpha CRD2 with leu2 CDR2 genotype by agar dilution method; in short: as §1
[20] = tested on: Saccharomyces cerevisiae; assay: Antifungal activity against haploid Saccharomyces cerevisiae 1169 by agar dilution method; in short: as §2
[21] = tested on: Ogataea angusta; assay: Antifungal activity against Hansenula polymorpha R3 with rgh3 genotype by agar dilution method; in short: as §1
[22] = tested on: Kluyveromyces lactis; assay: Antifungal activity against Kluyveromyces lactis 2-19B with MATalpha ura lys arg genotype by agar dilution method; in short: as §2
[23] = tested on: Saccharomyces cerevisiae; assay: Antifungal activity against haploid Saccharomyces cerevisiae FY4 by agar dilution method; in short: as §2
[24] = tested on: Ogataea angusta; assay: Antifungal activity against Hansenula polymorpha MC1 with met2 cys1 genotype by agar dilution method; in short: as §1
[25] = tested on: Ogataea angusta; assay: Antifungal activity against Hansenula polymorpha D22 with arg1/arg1 ade1/ADE1 leu2/leu2 URA3/ura3 CYS1/cys1 genotype by agar dilution method; in short: as §1
[26] = tested on: Ogataea angusta; assay: Antifungal activity against Hansenula polymorpha WT2 with ade1 met6 genotype by agar dilution method; in short: as §1
[27] = tested on: Kluyveromyces lactis; assay: Antifungal activity against Kluyveromyces lactis 1-6A with MATalpha uraA lys arg genotype by agar dilution method; in short: as §2
[28] = tested on: Saccharomyces cerevisiae; assay: Antifungal activity against haploid Saccharomyces cerevisiae 10560-6B by agar dilution method; in short: as §2
[29] = tested on: Ogataea angusta; assay: Antifungal activity against Hansenula polymorpha AU05 with ade3 ura3 genotype by agar dilution method; in short: as §1
[30] = tested on: Ogataea angusta; assay: Antifungal activity against Hansenula polymorpha CTA1 with leu2 cat1 genotype by agar dilution method; in short: as §3
[31] = tested on: Saccharomyces cerevisiae; assay: Antifungal activity against haploid Saccharomyces cerevisiae D3C by agar dilution method; in short: as §3
[32] = tested on: Saccharomyces cerevisiae; assay: Antifungal activity against diploid Saccharomyces cerevisiae PV-2 by agar dilution method; in short: as §3
[33] = tested on: Saccharomyces cerevisiae; assay: Antifungal activity against diploid Saccharomyces cerevisiae PV-3 by agar dilution method; in short: as §3

Row | Compound | MIC [1] [mg/L] | MIC [2] [mg/L] | MIC [3] [mg/L] | MIC [4] [mg/L] | MIC [5] [mg/L] | MIC [6] [mg/L] | MIC [7] [mg/L] | MIC [8] [mg/L] | MIC [9] [mg/L] | MIC [10] [mg/L] | MIC [11] [mg/L] | MIC [13] [mg/L] | MIC [14] [mg/L] | MIC [15] [mg/L] | MIC [16] [mg/L] | MIC [17] [mg/L] | MIC [18] [mg/L] | MIC [19] [mg/L] | MIC [20] [mg/L] | MIC [21] [mg/L] | other results
1 | COc1ccc(/C=C/C(=O)c2ccccc2)cc1O | > 40 | > 40 | > 40 | > 40 | > 40 | 30 (≈ 118 µM) | > 40 | > 40 | 25 (≈ 98.3 µM) | > 40 | > 40 | 35 (≈ 138 µM) | > 40 | > 40 | 30 (≈ 118 µM) | > 40 | > 40 | > 40 | > 40 | > 40 | MIC [12]: 30 mg/L (≈ 118 µM); MIC [22]: 25 mg/L (≈ 98.3 µM); MIC [23]: > 40 mg/L; MIC [24]: 30 mg/L (≈ 118 µM); MIC [25]: > 40 mg/L; MIC [26]: > 40 mg/L; MIC [27]: 25 mg/L (≈ 98.3 µM); MIC [28]: > 40 mg/L; MIC [29]: > 40 mg/L
2 | O=C(/C=C/c1cccc(O)c1)c1ccc(Cl)cc1 | < 20 | 15 (≈ 58 µM) | 25 (≈ 96.6 µM) | < 20 | 25 (≈ 96.6 µM) | < 20 | 18 (≈ 69.6 µM) | 25 (≈ 96.6 µM) | < 20 | < 20 | 20 (≈ 77.3 µM) | 15 (≈ 58 µM) | 25 (≈ 96.6 µM) | 16 (≈ 61.8 µM) | < 20 | 20 (≈ 77.3 µM) | 25 (≈ 96.6 µM) | < 20 | 20 (≈ 77.3 µM) | < 20 | MIC [30]: 25 mg/L (≈ 96.6 µM); MIC [31]: 20 mg/L (≈ 77.3 µM); MIC [32]: 18 mg/L (≈ 69.6 µM); MIC [33]: 15 mg/L (≈ 58 µM); MIC [22]: < 20 mg/L; MIC [23]: 18 mg/L (≈ 69.6 µM); MIC [24]: < 20 mg/L; MIC [25]: < 20 mg/L; MIC [26]: < 20 mg/L; MIC [27]: < 20 mg/L; MIC [28]: 15 mg/L (≈ 58 µM); MIC [29]: 25 mg/L (≈ 96.6 µM)
3 | O=C(/C=C/c1cccc(O)c1)c1ccccc1 [3-HYDROXY CHALCONE] | 25 (≈ 111 µM) | 25 (≈ 111 µM) | 25 (≈ 111 µM) | 25 (≈ 111 µM) | 25 (≈ 111 µM) | 25 (≈ 111 µM) | 20 (≈ 89.2 µM) | 35 (≈ 156 µM) | < 20 | 25 (≈ 111 µM) | 25 (≈ 111 µM) | 25 (≈ 111 µM) | 30 (≈ 134 µM) | 25 (≈ 111 µM) | 20 (≈ 89.2 µM) | 25 (≈ 111 µM) | 25 (≈ 111 µM) | 20 (≈ 89.2 µM) | 30 (≈ 134 µM) | 20 (≈ 89.2 µM) | MIC [12]: < 20 mg/L; MIC [30]: 35 mg/L (≈ 156 µM); MIC [31]: 25 mg/L (≈ 111 µM); MIC [32]: 25 mg/L (≈ 111 µM); MIC [33]: 25 mg/L (≈ 111 µM); MIC [22]: < 20 mg/L; MIC [23]: 25 mg/L (≈ 111 µM); MIC [24]: 20 mg/L (≈ 89.2 µM); MIC [25]: 25 mg/L (≈ 111 µM); MIC [26]: 25 mg/L (≈ 111 µM); MIC [27]: < 20 mg/L; MIC [28]: 25 mg/L (≈ 111 µM); MIC [29]: 35 mg/L (≈ 156 µM)
